Reference: ChEMBL document CHEMBL1148322, “Synthesis and quantitative structure-activity relationship of hydrazones of N-amino-N'-hydroxyguanidine as electron acceptors for xanthine oxidase” (J Med Chem, 2004)

Biological target: Xanthine dehydrogenase/oxidase (Bos taurus, UniProt P80457)
Assay: Electron acceptor activity on bovine milk xanthine oxidase using xanthine as reducing substrate
Details: cattle
How it was run: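 Run anaerobically at 25 °C in a sealed cuvette with 25 mM Tris-HCl, 1 mM EDTA, pH 7.5. All solutions were argon-gassed for at least 10 min, and the reaction was started by injecting milk xanthine oxidase. Readings from anaerobic controls lacking the acceptor were subtracted. Uric acid formation was read as the increase in absorbance at 295 nm (ε 12.4 mmol⁻¹ cm⁻¹), expressed per min per unit enzyme, as the mean of three determinations.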

Xanthine dehydrogenase/oxidase, sequence (P80457 whole entry): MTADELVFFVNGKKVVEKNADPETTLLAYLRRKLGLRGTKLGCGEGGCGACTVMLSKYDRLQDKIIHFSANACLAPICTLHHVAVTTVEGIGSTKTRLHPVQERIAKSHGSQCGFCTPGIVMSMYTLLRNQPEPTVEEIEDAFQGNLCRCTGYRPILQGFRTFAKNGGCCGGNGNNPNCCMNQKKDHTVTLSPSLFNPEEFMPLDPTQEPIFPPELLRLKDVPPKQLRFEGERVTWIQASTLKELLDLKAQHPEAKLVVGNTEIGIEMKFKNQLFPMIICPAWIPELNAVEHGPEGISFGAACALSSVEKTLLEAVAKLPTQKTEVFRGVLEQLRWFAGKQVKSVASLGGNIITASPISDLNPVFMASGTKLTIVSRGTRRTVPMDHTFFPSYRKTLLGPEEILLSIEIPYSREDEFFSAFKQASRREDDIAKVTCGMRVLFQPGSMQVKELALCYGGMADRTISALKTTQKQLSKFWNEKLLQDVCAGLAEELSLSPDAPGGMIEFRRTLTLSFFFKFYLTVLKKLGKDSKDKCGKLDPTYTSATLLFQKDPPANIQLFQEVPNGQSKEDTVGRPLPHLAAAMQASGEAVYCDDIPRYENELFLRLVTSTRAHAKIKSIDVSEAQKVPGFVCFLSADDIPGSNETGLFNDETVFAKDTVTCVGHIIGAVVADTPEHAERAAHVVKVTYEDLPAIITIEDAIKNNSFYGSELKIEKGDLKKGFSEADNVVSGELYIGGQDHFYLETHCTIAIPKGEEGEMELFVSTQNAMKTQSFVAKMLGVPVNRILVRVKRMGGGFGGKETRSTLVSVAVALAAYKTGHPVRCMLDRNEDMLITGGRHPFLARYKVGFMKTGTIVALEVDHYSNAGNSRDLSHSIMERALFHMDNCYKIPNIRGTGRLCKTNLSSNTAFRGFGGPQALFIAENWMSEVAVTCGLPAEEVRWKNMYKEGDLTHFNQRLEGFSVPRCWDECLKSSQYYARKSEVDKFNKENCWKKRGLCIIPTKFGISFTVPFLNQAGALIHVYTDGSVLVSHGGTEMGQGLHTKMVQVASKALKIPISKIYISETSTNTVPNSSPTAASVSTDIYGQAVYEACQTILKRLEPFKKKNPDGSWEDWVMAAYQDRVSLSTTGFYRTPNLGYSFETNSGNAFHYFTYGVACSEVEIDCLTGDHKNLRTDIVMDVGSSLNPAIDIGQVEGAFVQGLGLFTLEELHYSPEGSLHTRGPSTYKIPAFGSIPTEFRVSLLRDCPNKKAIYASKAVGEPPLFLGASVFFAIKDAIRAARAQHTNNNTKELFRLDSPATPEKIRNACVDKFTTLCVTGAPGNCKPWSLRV

Acceptor activity | Structure (SMILES)
49.6 | N=C(NO)N/N=C/c1ccccc1F
82.1 | N=C(NO)N/N=C/c1ccc(Br)cc1
57.9 | N=C(NO)N/N=C/c1ccc(Cl)cc1
41 | CN(C)c1ccc(/C=N/NC(=N)NO)cc1
30.7 | COc1cc(/C=N/NC(=N)NO)cc(OC)c1
64.2 | N=C(NO)N/N=C/c1ccc(O)cc1
10.8 | COc1cc(OC)c(/C=N/N=C(\N)NO)c(OC)c1
33.8 | N/C(=N\O)N/N=C/c1ccccc1O
29.7 | COc1cc(OC)c(OC)cc1/C=N/N=C(\N)NO
72.9 | N=C(NO)N/N=C/c1ccc(O)cc1O
56.2 | N/C(=N\O)N/N=C/c1cccc(F)c1
43.2 | N=C(NO)N/N=C/c1ccc(F)cc1
47.3 | COc1ccc(OC)c([N+](=O)[O-])c1/C=N/NC(=N)NO
56.4 | N=C(NO)N/N=C/c1ccccc1[N+](=O)[O-]
31.5 | N=C(NO)N/N=C/c1cc(O)ccc1[N+](=O)[O-]
68.3 | N=C(NO)N/N=C/c1c(Cl)ccc(Cl)c1[N+](=O)[O-]
94.2 | N=C(NO)N/N=C/c1ccc([N+](=O)[O-])cc1
42.1 | N/C(=N\O)N/N=C/c1ccc(Cl)c([N+](=O)[O-])c1

Continued, compound first:

Structure (SMILES) | Acceptor activity
COc1cccc(OC)c1/C=N/NC(=N)NO | 13.2
CCN(CC)c1ccc(/C=N/NC(=N)NO)cc1 | 62.1
N=C(NO)N/N=C/c1cccc(Cl)c1 | 45.4
N=C(NO)N/N=C/c1cccc2c1OCO2 | 44.7
COc1ccc(/C=N/NC(=N)NO)c(Cl)c1OC | 155.6
COc1ccc(OC)c(/C=N/N=C(\N)NO)c1 | 42.3
N=C(NO)N/N=C/c1ccccc1Br | 72.9
COc1cc(OC)c(/C=N/NC(=N)NO)cc1Br | 16.3
COc1cc(/C=N/NC(=N)NO)c(Br)c(OC)c1OC | 119.5
COc1ccc(/C=N/N=C(\N)NO)c(OC)c1OC | 81.5
COc1cc(Br)cc(/C=N/NC(=N)NO)c1O | 72.4
N/C(=N\O)N/N=C/c1ccc(O)c(O)c1O | 40.5
COc1ccc(/C=N/NC(=N)NO)cc1 | 50.9
COc1cc(/C=N/N=C(\N)NO)cc(OC)c1OC | 54.6
COc1ccc(/C=N/NC(=N)NO)cc1O | 68.9
COc1cccc(/C=N/NC(=N)NO)c1O | 45.5
COc1cc(O)c(/C=N/N=C(\N)NO)c(OC)c1 | 101.7

Structure (SMILES) | Acceptor activity
N=C(NO)N/N=C/c1cccc(O)c1O | 43.7
COc1ccc(/C=N/NC(=N)NO)cc1Br | 35.6
N=C(NO)N/N=C/c1ccccc1Cl | 90.2
COc1ccccc1/C=N/N=C(\N)NO | 59.7
COc1cccc(/C=N/NC(=N)NO)c1 | 55
COc1cc([N+](=O)[O-])cc(/C=N/NC(=N)NO)c1OC | 0.8
N=C(NO)N/N=C/c1c(Cl)cccc1[N+](=O)[O-] | 44
N/C(=N\O)N/N=C/c1cccc([N+](=O)[O-])c1 | 24.4
N=C(NO)N/N=C/c1cc([N+](=O)[O-])ccc1O | 25.8
N=C(NO)N/N=C/c1ccc([N+](=O)[O-])cc1[N+](=O)[O-] | 295.7
N=C(NO)N/N=C/c1c([N+](=O)[O-])cccc1[N+](=O)[O-] | 154.5
COc1cc([N+](=O)[O-])c(/C=N/NC(=N)NO)c(Cl)c1OC | 48.8
N=C(NO)N/N=C/c1c(Cl)ccc([N+](=O)[O-])c1[N+](=O)[O-] | 216.3
N=C(NO)N/N=C/c1ccc(Br)c([N+](=O)[O-])c1 | 35
COc1ccc([N+](=O)[O-])c(/C=N/NC(=N)NO)c1OC | 22
COc1cc([N+](=O)[O-])c([N+](=O)[O-])c(/C=N/NC(=N)NO)c1OC | 52.9
